A short description of data set [1]: folding enthalpy; higher = less favourable; fluorescence melt of hairpins on a sequencing array, two-state fit. As to conditions: sodium 0.088 M. The procedure, abridged: (§1)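 Two-state fits, bootstrapped, provided melting temperature and folding enthalpy from Cy3 fluorescence normalised to pre-quench Cy3 and to control constructs. Library hairpins with annealed Cy3 and quencher oligos were imaged on a sequenced MiSeq flow cell in 50 mM Na-HEPES pH 8.0, 25 mM NaCl, at 2.5 °C intervals up to 60 °C. Four replicates were combined with inverse-variance weighting. A 9.35 °C upward shift was applied to fitted temperatures to match UV melts.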

A short description of data set [2]: melting temperature; fluorescence melt of hairpins on a sequencing array, two-state fit, raised by 9.35 °C to match UV melts. As to conditions: sodium 0.088 M. The procedure, abridged:
as §1

GCTTAAGGAAACTCAAGC ((((.((....)).)))): the folding enthalpy in data set [1] is -17.8 kcal/mol. Moreover, in data set [2], the Tm was 28.3 °C.

As for GCTTAAGGAAACTTAGGC ((.((((....)))).)), in data set [1], the folding enthalpy was -23 kcal/mol. For the same sequence, the Tm in data set [2] was determined as 36.3 °C.

Regarding GCTTACGAAAGTACTAGC ((((((....)))..))), in data set [1], the folding enthalpy was -13.6 kcal/mol. Moreover, the Tm in data set [2] worked out at 31.8 °C.

GCTTACGAAAGTAGAGC ((((((....))).))): in data set [1], the folding enthalpy is -24.4 kcal/mol. The Tm in data set [2] amounted to 43.3 °C.

On to GCTTACGAAAGTATCAGC ((((((....)))..))), for which the folding enthalpy in data set [1] is -14.2 kcal/mol. Besides, in data set [2], the Tm came out at 33.1 °C.

Regarding GCTTAGCGAAAGCAAGGC ((.(.((....)).).)), in data set [1], the folding enthalpy was -13.5 kcal/mol. The Tm in data set [2] was determined as 38.1 °C.

As to GCTTAGCGAAAGCGAGGC ((.(.((....)).).)), the folding enthalpy in data set [1] is -15.4 kcal/mol. Further, the Tm in data set [2] worked out at 51.8 °C.

For the sequence GCTTAGCGAAAGCTTCGC ((..(((....)))..)), the folding enthalpy in data set [1] is -15 kcal/mol. The Tm in data set [2] stood at 42.9 °C.

As to GCTTAGCGAAAGCTTGGC ((..(((....)))..)), in data set [1], the folding enthalpy was -18.3 kcal/mol. The Tm in data set [2] worked out at 47 °C.

With GCTTAGGGAAACCTGAGC (((.(((....))).))), in data set [1], the folding enthalpy is -32.8 kcal/mol. The Tm in data set [2] turned out to be 46.7 °C.

Turning to GCTTATCGAAAGATCAGC (((.(((....))).))), the folding enthalpy in data set [1] is -25.3 kcal/mol. Moreover, the Tm in data set [2] was determined as 44 °C.

On to GCTTATGAAAATAAGC ((((((....)))))), for which the folding enthalpy in data set [1] is -31.8 kcal/mol. Also, the Tm in data set [2] turned out to be 51.6 °C.

With GCTTATGGAAACACAAGC ((((.((....)).)))), in data set [1], the folding enthalpy was -26.2 kcal/mol. For the same sequence, the Tm in data set [2] stood at 33.2 °C.

For GCTTCACGAAAGTGAGC (((.(((....)))))), the folding enthalpy in data set [1] is -17.8 kcal/mol. Further, the Tm in data set [2] turned out to be 51 °C.

Consider GCTTCATCGAAAGATAGC (((..(((....)))))), for which, in data set [1], the folding enthalpy is -13 kcal/mol. In addition, in data set [2], the Tm worked out at 28.3 °C.

Turning to GCTTCCCGAAAGGGCAGC (((.(((....))).))), the folding enthalpy in data set [1] is -32.5 kcal/mol. Further, the Tm in data set [2] came out at 53.3 °C.

On to GCTTCCGAAAGGAAGAGC ((((((....)))..))), for which the folding enthalpy in data set [1] was -13 kcal/mol. Also, the Tm in data set [2] amounted to 55 °C.

Turning to GCTTCCGAAAGGACCAGC ((((((....)))..))), the folding enthalpy in data set [1] is -14.2 kcal/mol. Also, in data set [2], the Tm is 31.2 °C.

For the sequence GCTTCCGAAAGGAGAGC ((((((....))).))), the folding enthalpy in data set [1] was -22.3 kcal/mol. The Tm in data set [2] came out at 49.2 °C.

Regarding GCTTCCGAAAGGAGTAGC ((((((....)))..))), the folding enthalpy in data set [1] was -24.3 kcal/mol. The Tm in data set [2] came out at 43.6 °C.

GCTTCCGAAAGGATAAGC ((((((....)))..))): in data set [1], the folding enthalpy was -22.8 kcal/mol. The Tm in data set [2] came to 44.2 °C.

GCTTCCGAAAGGATGAGC ((((((....)))..))): the folding enthalpy in data set [1] was -18.7 kcal/mol. Moreover, the Tm in data set [2] turned out to be 41.2 °C.

In the case of GCTTCCGGAAACGGAAAC (.(((((....))))).), the folding enthalpy in data set [1] is -14.7 kcal/mol. Also, in data set [2], the Tm came out at 40.5 °C.

For the sequence GCTTCGCGAAAGCAATGC ((.(.((....)).).)), in data set [1], the folding enthalpy is -16.4 kcal/mol. For the same sequence, the Tm in data set [2] was determined as 33.2 °C.

As for GCTTCGCGAAAGCCAGGC ((.(.((....)).).)), in data set [1], the folding enthalpy is -9.39 kcal/mol. Further, the Tm in data set [2] stood at 30.3 °C.

Take GCTTCGCGAAAGCGACGC ((.((((....)))).)): the folding enthalpy in data set [1] is -22.5 kcal/mol. In data set [2], the Tm turned out to be 60.9 °C.

Take GCTTCGCGAAAGCGCAGC (((.(((....))).))): the folding enthalpy in data set [1] was -30.7 kcal/mol. The Tm in data set [2] was found to be 54.1 °C.

Turning to GCTTCGCGAAAGCTACGC ((.(.((....)).).)), the folding enthalpy in data set [1] was -12.6 kcal/mol. Besides, the Tm in data set [2] came to 42.9 °C.

As for GCTTCTGGAAACAGAAGC (((((((....))))))), the folding enthalpy in data set [1] was -49 kcal/mol. Also, the Tm in data set [2] came to 64.9 °C.

For GCTTGACGAAAGTCAGC (((.(((....)))))), in data set [1], the folding enthalpy was -23.5 kcal/mol. In addition, the Tm in data set [2] was found to be 55.6 °C.

Turning to GCTTGACGAAAGTCGAGC (((.(((....))).))), the folding enthalpy in data set [1] is -39 kcal/mol. Besides, the Tm in data set [2] stood at 63.1 °C.

For the sequence GCTTGAGGAAACTCAAAC (.(((((....))))).), the folding enthalpy in data set [1] was -13.8 kcal/mol. Also, the Tm in data set [2] came to 30.6 °C.

As for GCTTGCGAAAGCACCAGC ((((((....)))..))), the folding enthalpy in data set [1] was -8.92 kcal/mol. For the same sequence, the Tm in data set [2] was found to be 34.8 °C.

Regarding GCTTGCGAAAGCAGAAGC ((((((....)))..))), the folding enthalpy in data set [1] was -21.7 kcal/mol. For the same sequence, the Tm in data set [2] was 47.2 °C.

As for GCTTGCGAAAGCAGAGC ((((((....))).))), the folding enthalpy in data set [1] is -18.6 kcal/mol. For the same sequence, in data set [2], the Tm worked out at 52.7 °C.

In the case of GCTTGCGAAAGCATTAGC ((((((....)))..))), the folding enthalpy in data set [1] was -15.2 kcal/mol. Besides, the Tm in data set [2] was found to be 42 °C.

The record behind these values is the array DNA melting data of Ke et al. (doi:10.1101/2024.01.08.574731).
